Source: PubChem
A selection: hits, their analogues and other compounds. The true share with any hit is near 3.5%.
RGS4 pot: RGS4 potentiation or activation. B-score at 10 µM. HEK293 M3R/inducible RGS4, carbachol calcium flux Fluo4; active compounds read low. hit rate 0.92% among 310,000;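 active = B-score of the integrated calcium signal more than 4 SD below the library mean, with starting fluorescence not abnormally high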;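 note: negative B-score means reduced calcium response which marks RGS4 activation or potentiation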
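Also added: carbachol at ECmax as muscarinic agonist stimulus; Assay system: HEK293 cells with stable M3R and inducible RGS4; Timing: overnight RGS4 induction, 30 min dye load 37 °C, 20 min compound RT; Measured by: Fluo4-AM (2 µM) calcium-flux fluorescence, kinetic read.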
MrgX1 PAM: allosterically activates human MrgX1 receptor signaling; AID 588675; hit rate 0.63% among 310,000; B-score at 10 µM; MrgX1-HEK293, Fluo-4 calcium flux, FDSS; active compounds read high;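 active = plate-corrected calcium response at least 3 library SD above typical, normal starting fluorescence, not activating the receptor alone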;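 note: compound read alongside a low EC10 to EC30 dose of BAM8-22 agonist; peak minus trough fluorescence over baseline measured at the second addition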
Target sequence (Q96LB2 whole entry, looked up): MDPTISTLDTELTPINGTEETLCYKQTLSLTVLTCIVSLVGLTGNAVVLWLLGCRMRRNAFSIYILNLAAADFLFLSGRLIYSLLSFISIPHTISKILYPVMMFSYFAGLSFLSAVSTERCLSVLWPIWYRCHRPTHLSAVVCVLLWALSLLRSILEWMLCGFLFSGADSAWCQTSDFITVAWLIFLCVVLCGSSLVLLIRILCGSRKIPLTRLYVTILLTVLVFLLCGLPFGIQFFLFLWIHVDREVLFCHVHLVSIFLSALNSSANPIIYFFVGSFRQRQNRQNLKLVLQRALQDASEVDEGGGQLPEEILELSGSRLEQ
MrgX1 ag: agonists of human MrgX1 receptor | hit rate 0.44% among 310,000 | Q96LB2 | AID 588627 | MrgX1-HEK293 cells, Fluo-4 calcium fluorescence, agonist mode; active compounds read high | B-score at 10 µM;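 active = calcium response B-score plate-corrected fluorescence ratio at least 3 library SD, with starting fluorescence B-score inside 5 SD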
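Test system: HEK293 cells stably expressing human MrgX1 receptor; amount: 15,000 cells per well; doses: compound delivered in addition one of three; times: overnight plating before 1 h dye loading; detection: Fluo-4 NW calcium-flux fluorescence, kinetic read; read-out basis: B-scored fluorescence response ratio; controls: positive and negative controls per plate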
RGS4 block: human RGS4 inhibition; HEK293 M3R/RGS4 inducible, Fluo-4 calcium flux; active compounds read high; triggered by carbachol at its EC20; B-score at 10 µM; hit rate 0.45% among 310,000; AID 463165;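 active = B-score, a plate-corrected calcium signal, over three deviations above library mean, with baseline fluorescence within five deviations of library mean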;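 note: RGS4 expression induced by doxycycline in cells with stable M3 receptor; B-score is computed from the integrated fluorescence ratio over baseline after carbachol; higher B-score means a larger calcium signal and so more RGS4 inhibition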
Target sequence (P49798 whole entry, looked up): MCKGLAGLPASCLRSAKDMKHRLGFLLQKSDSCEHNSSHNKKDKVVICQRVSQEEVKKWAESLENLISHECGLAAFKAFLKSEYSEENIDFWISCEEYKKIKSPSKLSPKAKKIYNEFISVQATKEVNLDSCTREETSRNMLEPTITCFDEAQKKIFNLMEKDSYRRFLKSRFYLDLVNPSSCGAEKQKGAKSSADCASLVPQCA
MrgX1 antag: human MrgX1 receptor antagonism, primary screen; Q96LB2; MRGX1-HEK293 calcium flux, Fluo-4, BAM8-22 antagonism; active compounds read low; B-score at 10 µM; hit rate 1.3% among 310,000; AID 588676;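 active = calcium-response B-score plate-corrected more than 3 library SD below zero, starting fluorescence within 5 deviations, no agonist response on first addition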;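 note: peak minus trough fluorescence over baseline after final BAM8-22 challenge near maximal dose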
RGS4 block valid: RGS4 inhibitor validation. shares compounds with RGS4 block. HEK293 M3R/RGS4, carbachol calcium Fluo-4 fluorescence; carbachol added at its EC20; 0 = buffer wells, 100 = carbachol control. calcium response, % at 10 µM. hit rate 65% among 1,700. AID 492999;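 active = duplicate-averaged calcium response above the buffer-only control mean plus 5 SD of those controls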;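 note: integrated fluorescence ratio F max minus min over baseline F0; higher response in RGS4-induced cells means RGS4 inhibition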
M3R Ca ctr: non-induced cell nonspecific activity of RGS4 inhibitors. shares compounds with RGS4 block. HEK293 M3R non-induced, carbachol calcium Fluo-4; submaximal (EC20) carbachol stimulus; buffer wells 0%, carbachol control wells 100%. activity (percent), % at 10 µM. hit rate 20% among 1,900; call rule not given here;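 note: RGS4 induction absent so cells express M3R without RGS4; higher means more calcium signal and flags a non-specific hit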
M3R basal Ca ctr: signal in non-induced cells without carbachol, RGS4 inhibitor counter-screen | HEK293 M3R/RGS4 non-induced, Fluo-4 calcium, no carbachol; normalised: buffer wells 0%, carbachol wells 100% | hit rate 22% among 1,900 | calcium response (agonist-mode artifact), % at 10 µM | shares compounds with RGS4 block;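 active = duplicate-averaged calcium rise in uninduced cells above buffer wells' mean plus 5 SD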
* hit, by the source's call; i = inactive; · = not tested or not shown.

SMILES	RGS4 pot	MrgX1 PAM	MrgX1 ag	RGS4 block	MrgX1 antag	RGS4 block valid	M3R Ca ctr	M3R basal Ca ctr
Cc1cc(N2CCOCC2)ccc1/C=C\[N+](=O)[O-]	i	i	67*	27*	i	98%*	57%*	75%*
Cn1c(OCc2ccco2)nc2c1c(=O)n(Cc1ccc(Cl)c(Cl)c1)c(=O)n2C	i	i	i	5.9*	i	6.5%*	i	i
CCc1cccc(CC)c1NC(=S)NCCc1c(C)[nH]c2ccccc12	i	i	i	6.2*	i	22%*	i	i
O=C1CN(C(=O)COC(=O)c2cc(S(=O)(=O)N3CCOCC3)ccc2Cl)c2ccccc2N1	i	i	i	i	i	·	·	·
CCc1cccc(CC)c1NC(=S)NCCc1c(C)[nH]c2ccc(C)cc12	i	i	i	i	i	·	i	i
Cc1ccc(C)c(NC(=O)c2cc(-c3cc(C)c(C)cc3O)n[nH]2)c1	i	i	i	i	i	·	·	·
CN1C(=O)/C(=C\c2ccncc2)SC1=Nc1ccccc1	i	i	i	6.3*	i	40%*	56%*	i
Cc1ccc(NC(=O)C2CC(=O)Nc3nncn32)cc1 (configuration not stated)	i	i	i	i	i	·	·	·
COc1ccc(C(=O)N/N=C2/SCC(=O)N2Cc2ccc3c(c2)OCO3)cc1OC	i	i	i	i	i	·	·	·
CC(=O)c1cccc(NC(=O)c2ccc3c(=O)n4c(nc3c2)CCCCC4)c1	i	i	i	i	i	·	·	·
COc1ccc(/C=C2/S/C(=N/S(=O)(=O)Cc3ccccc3)NC2=O)cc1OC	i	i	i	7.8*	i	20%*	48%*	i
CCOC(=O)C1=C(C)N=c2s/c(=C/c3ccc(OCC(=O)O)cc3)c(=O)n2C1c1ccc(OC)cc1OC (configuration not stated)	i	i	i	i	i	·	·	·
O=C1CCCC(O)=C1C(C#Cc1ccccc1)C1=C(O)CCCC1=O	i	i	27*	6.7*	i	50%*	i	11%*
CC(C)Cn1c(=O)c(C(=O)Nc2cnccn2)c(O)c2ccccc21	i	i	i	i	i	·	·	·
CC(=O)C1=C(C)NC(=S)NC1c1cccc([N+](=O)[O-])c1 (configuration not stated)	i	6.5*	i	i	i	·	i	i
CCCN(CC(=O)Nc1ccccc1C)C(=O)c1ccc(Cl)c(S(=O)(=O)N2CCCC2)c1	i	i	i	i	i	·	·	·
COc1ccc(C(=O)CCN2CCCCCC2)cc1	i	i	39*	11*	i	i	i	28%*
Cc1ccc(-c2nc3c(c(=O)[nH]c(=O)n3Cc3ccccc3)n2Cc2ccccc2)o1	i	·	·	8.2*	·	24%*	i	7.0%*
Cc1nc2sc3c(=O)[nH]nnc3c2c(C)c1Br	i	i	i	i	i	·	·	·
O=C1c2ccccc2CN1CCSC(=S)N1CCOCC1	i	i	i	6.5*	i	i	i	i
COc1cccc(/C=C(/C(=O)OCC(=O)NCC2CCCO2)c2ccccc2)c1 (configuration not stated)	i	i	i	i	i	·	·	·
CC(=O)/C(=N/Nc1ccccc1)N1CCOCC1	i	i	i	i	i	i	i	i
O=c1c2ccccc2nc(/C=C/c2ccc([N+](=O)[O-])cc2)n1CCCO	i	i	i	i	i	·	·	·
CCN(CC)CCN(Cc1cc2cc3c(cc2[nH]c1=O)OCCO3)C(=S)NCCCOC	i	i	i	i	i	i	i	i
CCc1cc2ccccc2nc1SCC(=O)N1CCN(C(=O)c2ccco2)CC1	i	·	·	i	·	·	·	·
SMILES	RGS4 pot	MrgX1 PAM	MrgX1 ag	RGS4 block	MrgX1 antag	RGS4 block valid	M3R Ca ctr	M3R basal Ca ctr
CC(C)N(C(C)C)S(=O)(=O)c1ccc(NC(=O)c2cnccn2)cc1	i	i	i	i	i	·	·	·
O=C(O)C1=NOC(CNc2ncc(C(F)(F)F)cc2Cl)C1 (configuration not stated)	i	i	i	5*	i	5.0%*	48%*	i
CCOC(=O)C1CCC(CN(Cc2ccccc2)S(=O)(=O)c2ccc([N+](=O)[O-])cc2)CC1 (configuration not stated)	i	i	i	i	i	·	·	·
CCn1c(Cc2ccc(OC)cc2)nnc1SCC(=O)Nc1nc2ccccc2s1	i	i	i	i	i	·	·	·
CCc1nnc(NC(=O)c2cc(-c3ccncc3)nc3ccccc23)s1	i	i	i	4.9*	i	18%*	i	i
Cc1onc(-c2ccccc2)c1C(=O)N1CC(C)OC(C)C1 (configuration not stated)	i	i	i	i	i	·	·	·
CC[N+](C)(CC)CCOC(=O)C(O)(c1ccccc1)C1CCCCC1 (configuration not stated)	i	i	i	i	i	·	·	·
CN1N=C2c3ccccc3CCCC2C1c1ccc(F)cc1 (configuration not stated)	i	i	i	i	i	·	·	·
O=C(N/N=C/c1ccc(O)cc1)c1[nH]c2ccc(Br)cc2c1-c1ccccc1	i	i	i	i	i	·	·	·
Cc1cccc(C)c1N(CC(O)Cn1c2ccccc2c2ccccc21)S(C)(=O)=O (configuration not stated)	i	i	i	7.2*	i	19%*	i	i
COc1ccc(C(=O)C2C(c3ccc(-c4ccccc4[N+](=O)[O-])o3)NC(=O)NC2(O)C(F)(F)F)cc1 (configuration not stated)	i	i	i	i	i	i	i	i
COc1ccc(NC(=O)c2nc[nH]c2C(=O)N[C@H](C)c2ccccc2)cc1	i	i	i	7.6*	i	18%*	i	i
O=[N+]([O-])c1ccc(N2CCOCC2)cc1O	i	i	i	i	i	·	·	·
Nc1nc(F)nc2c1ncn2[C@@H]1O[C@H](CO)[C@@H](O)[C@H]1O	i	i	i	11*	i	52%*	30%*	i
Cc1[nH]n(-c2c(Cl)cc(Cl)cc2Cl)c(=O)c1C=Nc1ccc(S(=O)(=O)N2CCOCC2)cc1	i	i	i	i	i	i	i	i
CCC1CCCCN1S(=O)(=O)c1ccc2c(c1)CCN2C(=O)C1CCC1 (configuration not stated)	i	i	i	i	i	·	·	·
